Source: publication PMC11887798 (Science Advances, 2025)

B1: PSGL-1: natural P-selectin ligand on neutrophils (protein, UniProt Q14242 42-412, looked up)
P-selectin glycoprotein …: QATEYEYLDYDFLPETEPPEMLRNSTDTTPLTGPGTPESTTVEPAARRSTGLDAGGAVTELTTELANMGNLSTDSAAMEIQTTQPAATEAQTTQPVPTEAQTTPLAATEAQTTRLTATEAQTTPLAATEAQTTPPAATEAQTTQPTGLEAQTTAPAAMEAQTTAPAAMEAQTTPPAAMEAQTTQTTAMEAQTTAPEATEAQTTQPTATEAQTTPLAAMEALSTEPSATEALSMEPTTKRGLFIPFSVSSVTHKGIPMAASNLSVNYPVGAPDHISVKQCLLAILILALVATIFFVCTVVLAVRLSRKGHMYPVRNYSPTEMVCISSLLPDGGEGPSATANGGLSKAKSPGLTPEPREDREGDDLTLHSFLP

Key:
C57BL/6 mice = assay: APAP-induced ALF model validation; format: in vivo, mouse; conditions: APAP 500 mg/kg i.p.
Method in brief: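 Male C57BL/6 mice were housed under SPF conditions with a 12-hour/12-hour light/dark cycle at 22°C and 45 to 60% humidity. APAP was dissolved in physiological saline by heating at 50°C and given intraperitoneally to induce acute liver failure.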

P-selectin = conditions: read-out: natural PSGL-1 binding to P-selectin (Kd); ref [23]; cited from earlier work

Row | Molecule | serum ALT and AST (C57BL/6 mice; n = 6) | mortality of mice (C57BL/6 mice; within 72 hours, n = 10) | Kd (P-selectin) [nM]
1 | CC(=O)Nc1ccc(O)cc1 [APAP, acetaminophen] | rising rapidly within 12 hours and peaking at 24 hours | over 50% | –
2 | B1 | – | – | 320
